Calls of active or inactive are those of the source. The rule behind the calls is not given here.
Experiments:
[1] = biological target: T1, Histone-lysine N-methyltransferase NSD2 (Homo sapiens, UniProt O96028); assay: (§1) Binding affinity to NSD2 PWWP1 domain (unknown origin) assessed as dissociation constant by surface plasmon resonance analysis
T1 sequence (O96028 whole entry): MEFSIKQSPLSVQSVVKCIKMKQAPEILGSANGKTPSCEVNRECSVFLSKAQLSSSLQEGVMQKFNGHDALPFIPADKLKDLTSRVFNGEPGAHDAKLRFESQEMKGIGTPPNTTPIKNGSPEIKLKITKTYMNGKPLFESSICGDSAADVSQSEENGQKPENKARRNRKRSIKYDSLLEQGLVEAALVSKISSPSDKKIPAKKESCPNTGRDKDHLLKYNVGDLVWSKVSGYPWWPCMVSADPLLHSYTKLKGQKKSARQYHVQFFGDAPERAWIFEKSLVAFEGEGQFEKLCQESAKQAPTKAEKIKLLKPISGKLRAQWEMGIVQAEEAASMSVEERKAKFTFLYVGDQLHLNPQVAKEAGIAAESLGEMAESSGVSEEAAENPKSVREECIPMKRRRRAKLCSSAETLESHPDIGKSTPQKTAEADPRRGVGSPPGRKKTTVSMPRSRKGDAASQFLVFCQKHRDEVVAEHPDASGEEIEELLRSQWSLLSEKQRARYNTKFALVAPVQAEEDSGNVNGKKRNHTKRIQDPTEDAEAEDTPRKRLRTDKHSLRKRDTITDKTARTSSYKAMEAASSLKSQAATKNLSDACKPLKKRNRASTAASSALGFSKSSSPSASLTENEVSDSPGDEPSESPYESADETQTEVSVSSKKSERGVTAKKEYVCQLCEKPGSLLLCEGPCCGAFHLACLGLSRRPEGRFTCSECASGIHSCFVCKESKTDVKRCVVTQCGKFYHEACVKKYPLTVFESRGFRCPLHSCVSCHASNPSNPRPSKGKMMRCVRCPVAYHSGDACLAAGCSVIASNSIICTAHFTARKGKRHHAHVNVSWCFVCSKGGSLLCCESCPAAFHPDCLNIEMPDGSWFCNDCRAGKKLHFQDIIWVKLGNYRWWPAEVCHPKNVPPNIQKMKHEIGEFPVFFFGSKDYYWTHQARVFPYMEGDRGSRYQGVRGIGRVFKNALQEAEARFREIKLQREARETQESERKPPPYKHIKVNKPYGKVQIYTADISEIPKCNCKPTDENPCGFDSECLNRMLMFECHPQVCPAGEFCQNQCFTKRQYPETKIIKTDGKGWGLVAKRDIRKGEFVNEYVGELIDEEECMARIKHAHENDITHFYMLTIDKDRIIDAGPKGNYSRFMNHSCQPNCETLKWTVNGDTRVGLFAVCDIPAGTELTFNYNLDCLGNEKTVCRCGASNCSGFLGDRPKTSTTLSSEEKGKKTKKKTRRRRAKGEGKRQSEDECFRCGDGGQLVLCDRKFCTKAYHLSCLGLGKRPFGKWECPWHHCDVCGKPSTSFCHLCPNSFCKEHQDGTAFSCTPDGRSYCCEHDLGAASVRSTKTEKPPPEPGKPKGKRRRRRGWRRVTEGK
In short: (§2)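 SPR in single-cycle kinetics, HBS-EP buffer (20 mM HEPES pH 7.4, 150 mM NaCl, 3 mM EDTA, 0.05% Tween-20) with 5% DMSO. Ten concentrations from 200 μM top, twofold dilutions. Contact time 60 s, dissociation 120 s, flow 75 μL/min; Kd derived.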

[2] = biological target: T2, Histone-lysine N-methyltransferase NSD2 (Homo sapiens) (UniProt O96028); assay: Binding affinity to NSD2 PWWP1 domain (unknown origin) assessed as change in aggregation temperature at 500 uM by heating at 25 to 85 degC by differential static light scattering method; settings: for deltaT: filed as antagonist
T2 sequence (whole entry): T1 sequence (O96028 whole entry)

[3] = biological target: T2, Histone-lysine N-methyltransferase NSD2 (Homo sapiens); assay: as §1; in short: as §2

Kd [1]	deltaT [2]	Activity [3]	Activity [2]	Structure (SMILES)
114 µM	1.1 °C	–	–	N#Cc1ccc(C(=O)N(Cc2ccc(F)cc2)C2CCC2)cc1
74 µM	2 °C	–	–	CN(Cc1ccc(F)cc1)C(=O)c1ccc(C#N)cc1
178 µM	2.2 °C	–	–	N#Cc1ccc(C(=O)N2CCCC2c2ccsc2)cc1 (configuration not stated)
110 µM	2.4 °C	–	–	N#Cc1ccc(C(=O)N2CCCC2c2ccccc2)cc1 (configuration not stated)
5.7 µM	5.4 °C	–	–	N#Cc1ccc(C(=O)N(CC2CCOC2)C2CC2)cc1 (configuration not stated)
–	–	inactive	inactive	N#Cc1ccc(C(=O)N(Cc2ccc(F)cc2)C2CCCCC2)cc1
173 µM	1.4 °C	–	–	COC(=O)c1ccc(C(=O)N2CCCC2c2ccc(F)cc2)cc1 (configuration not stated)
–	–	inactive	inactive	O=C(c1ccccc1)N1CCCC1c1ccccc1 (configuration not stated)
297 µM	1.2 °C	–	–	O=C(c1ccc(N2CNC=N2)cc1)N1CCCC1c1ccc(F)cc1 (configuration not stated)
–	–	inactive	inactive	CC(C)N(Cc1ccc(F)cc1)C(=O)c1ccc(C#N)cc1
138 µM	2.7 °C	–	–	N#Cc1ccc(C(=O)N2CCCC2c2ccc3c(c2)OCCO3)cc1 (configuration not stated)
160 µM	2.8 °C	–	–	N#Cc1ccc(C(=O)N2CCCC2c2ccncc2)cc1 (configuration not stated)
–	–	inactive	inactive	N#Cc1ccc(C(=O)NCc2ccc(F)cc2)cc1
–	–	inactive	inactive	Cc1ccc(C(=O)N2CCCC2c2ccc(Cl)cc2)cc1 (configuration not stated)
208 µM	2.4 °C	–	–	COc1ccc(C2CCCN2C(=O)c2ccc(C#N)cc2)cc1 (configuration not stated)

Structure (SMILES)	Kd [1]	deltaT [2]	Activity [3]	Activity [2]
N#Cc1ccc(C(=O)N(Cc2ccc(F)cc2)C2CC2)cc1	7 µM	–	–	–
N#Cc1ccc(C(=O)N2CCCC2c2ccc(Cl)cc2)cc1 (configuration not stated)	175 µM	–	–	–
